One may read the half-life as how long it takes for the measured level to halve. A lower half-life goes with fast loss. By clearance is commonly meant a measure of how efficiently the substance is removed, as volume per time. A high value points to efficient removal. One may read the AUC as concentration integrated over time. A low value points to less exposure. The term AUC(0-inf) denotes the area under the concentration-time curve extrapolated to infinity. High values mean more exposure, low ones less exposure. By AUC(0-t) is commonly meant exposure summed from dosing to a finite time, without extrapolation to infinity. Higher therefore signals more exposure.

Data set [1] can be described thus: Plasma concentration in BALB/c mouse at 2.5 mg/kg, iv at 1 hr by LC/MS-MS analysis. In kind it is ADME, organism-based.
Data set [2] can be described thus: Plasma concentration in BALB/c mouse at 5 mg/kg, ip at 1 hr by LC/MS-MS analysis. It is filed as ADME, organism-based.
Data set [3] is described as follows: Plasma concentration in BALB/c mouse at 2.5 mg/kg, iv at 2 hrs by LC/MS-MS analysis. It is filed as ADME, organism-based.
Data set [4] can be described thus: Initial concentration in BALB/c mouse at 2.5 mg/kg, iv by LC/MS-MS analysis. In kind it is ADME, organism-based. Particulars: in vivo.
Data set [5] can be described thus: Half life in BALB/c mouse at 2.5 mg/kg, iv by LC/MS-MS analysis. In kind it is ADME, organism-based. Particulars: in vivo.
Data set [6] is described as follows: Plasma concentration in BALB/c mouse at 5 mg/kg, ip at 0.25 hrs by LC/MS-MS analysis. In kind it is ADME, organism-based.
Data set [7] in a line: Plasma concentration in BALB/c mouse at 5 mg/kg, ip at 2 hrs by LC/MS-MS analysis. It is filed as ADME, organism-based.
The test system of data set [8] is Mus musculus. The data set is described as follows: Clearance in BALB/c mouse at 5 mg/kg, ip by LC/MS-MS analysis. Particulars: in vivo. It is filed as ADME, organism-based.
A further data set relates to 4T1. The data set is described as follows: Antitumor activity against mouse 4T1 cells allografted in iv dosed Balb/C mouse assessed as tumor growth inhibition administered every 3 days for 21 days measured 2 times for every week during dosing. In kind it is functional, organism-based. A digest of the protocol:
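4T1 cells were grown in RPMI-1640 with 10% FBS, pyruvate and NEAA at 37 °C and 5% CO2. Female Balb/C mice received 1×10^6 cells into the second mammary fat pad. At about 100 mm3, mice were grouped five per group and dosed by tail vein in 200 µL (PBS diluent) every three days for 21 days. Tumor volume (L×B²/2, caliper) and body weight were taken twice weekly. The experiment was repeated twice.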

Data set [9] is described as follows: Plasma concentration in BALB/c mouse at 5 mg/kg, ip at 0.5 hrs by LC/MS-MS analysis. In kind it is ADME, organism-based.
In data set [10] the test system is Mus musculus. The data set is described as follows: Volume of distribution in BALB/c mouse at 5 mg/kg, ip by LC/MS-MS analysis. It is filed as ADME, organism-based. Particulars: in vivo.
Data set [11] can be described thus: Plasma concentration in BALB/c mouse at 2.5 mg/kg, iv at […] by LC/MS-MS analysis. In kind it is ADME, organism-based.
A short description of data set [12]: Volume of distribution in BALB/c mouse at 2.5 mg/kg, iv by LC/MS-MS analysis. It is filed as ADME, organism-based. The following applies: in vivo.
The test system of data set [13] is Mus musculus. Kind of data set: Half life in BALB/c mouse at 5 mg/kg, ip by LC/MS-MS analysis. In kind it is ADME, organism-based. Particulars: in vivo.
A short description of data set [14]: Clearance in BALB/c mouse at 2.5 mg/kg, iv by LC/MS-MS analysis. Particulars: in vivo. In kind it is ADME, organism-based.
The test system of data set [15] is Mus musculus. Kind of data set: AUC (0 to infinity) in BALB/c mouse at 5 mg/kg, ip by LC/MS-MS analysis. It is filed as ADME, organism-based. Also on record: dose 5 mg/kg, route intraperitoneal, time infinity. The following applies: in vivo.
Data set [16] can be described thus: AUC (0 to infinity) in BALB/c mouse at 2.5 mg/kg, iv by LC/MS-MS analysis. Set-up: dose 2.5 mg/kg, time infinity, route intravenous. The following applies: in vivo. It is filed as ADME, organism-based.
Data set [17] is described as follows: Plasma concentration in BALB/c mouse at 5 mg/kg, ip at 4 hrs by LC/MS-MS analysis. In kind it is ADME, organism-based.
A short description of data set [18]: AUC (0 to t) in BALB/c mouse at 5 mg/kg, ip by LC/MS-MS analysis. It is filed as ADME, organism-based. The following applies: in vivo.
The nature of data set [19]: AUC (0 to t) in BALB/c mouse at 2.5 mg/kg, iv by LC/MS-MS analysis. In kind it is ADME, organism-based. Particulars: in vivo.
A short description of data set [20]: Plasma concentration in BALB/c mouse at 2.5 mg/kg, iv at 0.5 hrs by LC/MS-MS analysis. In kind it is ADME, organism-based.
Data set [21] can be described thus: Plasma concentration in BALB/c mouse at 2.5 mg/kg, iv at 0.25 hrs by LC/MS-MS analysis. It is filed as ADME, organism-based.
Data set [22] relates to Mus musculus. The data set is described as follows: Toxicity in Swiss mouse allografted with Swiss mouse EAC cells assessed as body weight at 22 mg/kg, ip measured on day 1 (reference value: 26.2 g). In kind it is organism-based. The following applies: in vivo.
For data set [23], the system named is Mus musculus. The data set is described as follows: Toxicity in Swiss mouse allografted with Swiss mouse EAC cells assessed as mortality at 22 mg/kg, ip administered for 9 to 13 days. In kind it is organism-based. Particulars: in vivo.
The next data set has as its system Ehrlich. The data set is described as follows: Antitumor activity against Swiss mouse EAC cells allografted in Swiss mouse assessed as tumor growth inhibition at 22 mg/kg, ip administered for 13 days measured on day 13 post last dose relative to control. In kind it is functional. The following applies: 312 h, read-out: TGI.
In data set [24] the test system is Mus musculus. The data set is described as follows: Toxicity in Swiss mouse allografted with Swiss mouse EAC cells assessed as body weight at 22 mg/kg, ip administered for 9 days measured on day 9 post last dose (reference value: 27.9 g). The following applies: in vivo, 216 h. It is filed as organism-based.
Data set [25] deals with Mus musculus. The data set is described as follows: Toxicity in Swiss mouse allografted with Swiss mouse EAC cells assessed as body weight at 22 mg/kg, ip administered for 5 days measured on day 5 post last dose (reference value: 27.1 g). The following applies: in vivo, 120 h. It is filed as organism-based.
Data set [26] concerns Mus musculus. The data set is described as follows: Toxicity in Swiss mouse allografted with Swiss mouse EAC cells assessed as body weight at 22 mg/kg, ip administered for 13 days measured on day 13 post last dose (reference value: 28.7 g). In kind it is organism-based. Particulars: in vivo, 312 h.

Consider `Nc1nccc(-c2c[nH]c3ncc(-c4ccc(F)cc4)cc23)n1`, for which the concentration at 1 h was determined as 132 ng/mL in data set [1] and 61.6 ng/mL in data set [2]. Further, the results for the concentration at 2 h in data set [3] and in [7] were 99.6 ng/mL and 59.1 ng/mL, respectively. Also, the C0 in [4] was found to be 1470 ng/mL. The same compound gave a half-life in [5] of 2.5 h. Further, the concentration at 0.25 h in data set [6] is 162 ng/mL; in data set [21], 311 ng/mL. In addition, the CL in the data set with Mus musculus [8] is 15 mL/min/kg. For the same compound, the TGI entry in the data set with 4T1 was “Dose-dependent effect”. Besides, the results for the concentration at 0.5 h in data set [9] and in data set [20] were 73 ng/mL and 168 ng/mL, respectively. Further, the Vd was 63.6 L/kg in the data set with Mus musculus [10] and 11.3 L/kg in data set [12]. Further, the concentration at […] in [11] is 797 ng/mL. In the data set with Mus musculus [13], this compound returned a t1/2 of 4.4 h. In data set [14], the clearance is 51.7 mL/min/kg. Moreover, the AUC in the data set on Mus musculus [15] is 504.3 ng·h/mL. The compound also registered an AUC(0-inf) in data set [16] of 795 ng·h/mL. Moreover, the concentration at 4 h in [17] was 40.7 ng/mL. Further, the AUC(0-t) in data set [18] came out at 244 ng·h/mL; in [19], 437 ng·h/mL.

As for `O=c1[nH]cc(F)c(=O)[nH]1` [FLUOROURACIL], the Activity was 26 g with Mus musculus [22]; “Non-Toxic” in the data set on Mus musculus [23]; 24.57 g with Mus musculus [24]; 25 g in the data set with Mus musculus [25]; 24.85 g in the data set with Mus musculus [26]. In addition, the inhibition in vivo at 22 mg/kg in the data set on Ehrlich stood at 50.4%.

(Values after ChEMBL document CHEMBL4028900, “Design of Novel 3-Pyrimidinylazaindole CDK2/9 Inhibitors with Potent In Vitro and In Vivo Antitumor Efficacy in a Triple-Negative Breast Cancer Model” (J Med Chem, 2017).)
